Rows were chosen to be rich in hits. Some 3.6% of all compounds tested hit in one or more screens of this group.
CSC inhib – cancer stem cell inhibition; cancer stem cell-like cells viability, luminescence; inhibition, % at 7.5 µM; 300,000 compounds, 1.1% hits; AID 2717; in the data active = inhibition above about 75%; inconclusive = no clear call, values can overlap the other calls; tested in HMLE shEcad cells
Beta apoptosis – beta cell apoptosis inhibition. INS-1E cytokine-induced death, ATP luminescence, 48 h; percent of positive-control rescue, neutral wells zero. protection from apoptosis, % (test concentration not listed). 300,000 compounds, 0.8% hits. AID 435005;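 active = Every replicate reaches about 75%, or at least half do and their mean reaches it too, limit read from the data; inconclusive = At least half of replicates reach the limit but their mean does not; inactive = Under half of replicates reach the limit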;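 note: 0% = cytokine-treated negative control wells and 100% = positive control rescue; higher means more ATP so stronger rescue from cytokine killing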
T cruzi repl – blocks replication of Trypanosoma cruzi; T. cruzi beta-gal in NIH3T3, luminescence, 90 h; inhibition, % (concentration not given with the values); 300,000 compounds, 1.4% hits;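 active = mean inhibition across valid replicates above about 55%, limit read from the data; inconclusive = mean below that limit but half or more replicates reach it; inactive = mean below it, under half of replicates reach it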;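 note: signal also drops with host cell toxicity which is not excluded here; 0% = plate median of DMSO wells and 100% = zero luminescence signal; higher percent means less beta-gal luminescence so fewer parasites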
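Assay system: NIH/3T3 fibroblasts plus reporter T. cruzi. Amount: NIH/3T3 cells, 5,000 per well. Buffer or medium: DMEM, 2% fetal bovine serum. Doses: compound pinned at 50 nL/well, DMSO. Schedule: ≥90 h infection period, 3 h prior cell attachment. Signal: luminescent β-galactosidase signal after 60 min lysis. Read-out: parasite load inhibition, %.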
PfHsp90 yeast 2 – growth inhibition of yeast expressing Plasmodium Hsp90; S. cerevisiae expressing PfHsp90, BacTiter-Glo ATP, 48 h; yeast lacking PDR1 and PDR3 efflux regulators; 310,000 compounds, 0.32% hits; inhibition, % at 9.4 µM;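 active = every replicate shows inhibition above about 80%, whatever the replicate mean, limit read from the data; inconclusive = mean inhibition reaches the set limit but some replicate falls short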;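 note: 0% = DMSO neutral controls and 100% = 20 µM radicicol positive controls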
SKKanGAS inh – SKKanGAS growth inhibition. S. pyogenes SKKanGAS, kanamycin growth, BacTiter-Glo, 6 h. inhibition, % at 7.5 µM. AID 1662. 300,000 compounds, 1.3% hits;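 active = mean replicate score, as percent of positive control median, at least 50; inconclusive = mean below 50 but one replicate at or above 50; inactive = mean and every replicate below 50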;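 note: strain carries kanamycin resistance gene driven by streptokinase promoter and grows in 40 µg/ml kanamycin; loss of luminescence reflects streptokinase promoter inhibition or plain growth inhibition; 0% = median of DMSO wells and 100% = positive control at its reference dose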
HIF act – HIF pathway transcriptional activation. U2OS HRE-luciferase reporter, luminescence; normalized: DMSO 0%, desferrioxamine 100%. activation, % at 7.5 µM (by protocol). 300,000 compounds, 0.32% hits. AID 1910;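 active = mean activation of at least 10% of the iron chelator positive control signal, with at least half of replicates also reaching 10%; inconclusive = mean and replicate majority disagree about reaching 10%; inactive = mean and most replicates under 10%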
An asterisk follows results filed as active; ? = inconclusive; . = not tested or not shown; + = active, no number.

SMILES	CSC inhib	Beta apoptosis	T cruzi repl	PfHsp90 yeast 2	SKKanGAS inh	HIF act
CC1=NN(C(N)=S)C(=O)C1N=Nc1c(Br)cc(Br)cc1Br (centres undefined)	77*	13	0	-85	66*	0
O=C(CCC(=O)N(CC(=O)NC1CCCC1)Cc1ccc(F)cc1)Nc1nccs1	3	-1	-2	-31	-6	0
CC1(C)CC(n2c(NCCO)nc3c(c2=O)C2(CCCC2)Cc2ccccc2-3)CCO1 (centres undefined)	.	.	17	-9	4	0
COc1ccc(CN2CCC(N(CCc3ccccc3)Cc3ccccc3)CC2)c(OC)c1	?	20	60*	1	5	-1
Cc1ccc(S(=O)(=O)/N=C(\N)Nc2nc(C)c3ccccc3n2)cc1	0	0	19	7	8	0
Cc1ccc(NC(=O)Cn2c(=O)ccn(Cc3ccccc3)c2=O)cc1S(=O)(=O)N1CCOCC1	.	.	.	0	.	.
CCN(CC)C(=O)Cn1cc(S(=O)(=O)CC(=O)Nc2cc(OC)ccc2OC)c2ccccc21	-2	.	10	7	0	-1
Cc1ccc(C2(c3ccccc3)NC(=O)N(CC(=O)NC3(C#N)CCCC3)C2=O)cc1C (centres undefined)	-11	-1	.	4	.	.
COc1ccc(Cc2nc3ccc(C(=O)NCc4cc(C)no4)cc3o2)cc1	-10	0	-7	8	-3	3
CCc1nn(CC(=O)NCCc2ccc(S(N)(=O)=O)cc2)c(=O)c2cc3sccc3n12	-12	-2	-12	12	4	-1
Cc1c(C(=O)NCc2ccc3c(c2)OCO3)oc2ccc(S(=O)(=O)N3CCCCCC3)cc12	4	.	55*	14	-4	-1
CCOC(=O)/C(=C/c1ccc(N2CCC(c3ccccc3)=N2)cc1)C(C)=O	.	.	9	106*	-13	0
CC(=O)NCCC(=O)Nc1sc2c(c1-c1nc3ccccc3[nH]1)CCCC2	-20	10	-2	-7	9	0
CC1Cc2ccccc2N1C(=S)NC(=O)c1cccc(Br)c1 (centres undefined)	-10	-5	-19	-165	93*	-53
Fc1cccc(-n2cc(-c3ccccc3)c3c(=S)nc[nH]c32)c1	8	17	10	-98	84*	0
COc1ccc(C(=O)Nc2ccccc2-c2nnn(CC(=O)Nc3ccc4c(c3)OCCO4)n2)cc1	14	-2	16	29	66*	-2
FC(F)(F)c1cnc(NNC(=S)Nc2ccccc2Cl)c(Cl)c1	49	112*	-11	-58	4	-1
CCc1ccc2c(c1)C1(NN=C(c3ccc(C)cc3)S1)C(=O)N2 (centres undefined)	9	50	?	-73	80*	1
Cc1c(C(=O)Nc2nc3ccccc3[nH]2)oc2ccccc12	-7	22	-6	24	21	0
Cc1ccc(OCc2n[nH]c(=S)n2C2CCCCC2)cc1	7	5	3	90*	-19	.
COc1ccc(-c2nn(-c3ccccc3)cc2C(=O)N2CCN(S(=O)(=O)c3ccccc3C#N)CC2)cc1	-8	6	22	.	7	-6
CCCN(CCC)Cc1c(C(=O)N/N=C/CCc2ccccc2)nnn1-c1nonc1N	-2	3	5	9	3	0
O=C1C=CC(=O)N1c1ccc(O)cc1	20	-12	52	109*	-14	0
Cc1nn2c(COc3ccc(NC(=O)C(C)C)cc3)nnc2c2ccccc12	-11	-3	14	5	102*	0
CN1CCC(N(C)C(=O)c2sc3cc(F)ccc3c2Cl)CC1	33	1	78*	-32	-4	0
SMILES	CSC inhib	Beta apoptosis	T cruzi repl	PfHsp90 yeast 2	SKKanGAS inh	HIF act
COc1cccc(-c2sc3cc(OC)c(OC)cc3c2-c2ccc(OCCN3CCCCC3)cc2)c1	.	.	.	10	.	.
Cc1cc2nc3c(=O)n(CCc4ccccc4)c(=O)[nH]c3nc2cc1N	-1	-2	56*	14	31	-31
O=C(/C=C/c1ccccc1)NCC(=O)N/N=C/c1ccccc1[N+](=O)[O-]	1	-4	26	38	-3	0
O=C(Nc1nc(-c2ccccn2)cs1)c1cc(Cl)ccc1[N+](=O)[O-]	94*	93*	64*	.	95*	36*
CSc1nc(NNC=O)cc(Oc2ccc(NC(C)=O)cc2)n1	-14	-7	0	-1	4	-1
Cc1ccnc(NC(c2ccsc2)c2ccc3ccc(C)nc3c2O)c1 (centres undefined)	20	-49	63*	12	93*	1
CN1CCN(C2CCN(Cc3ccc(O)c4ncccc34)CC2)CC1	0	-12	.	5	.	.
NS(=O)(=O)c1cccc(NC(=O)COC(=O)CCC(=O)c2cccs2)c1	-16	0	.	-9	.	.
S=C(Nc1ccc(Nc2ccccc2)cc1)Nc1ccccn1	7	86*	25	-22	66*	1
CC(OC(=O)/C=C/c1ccccc1Cl)C(=O)NC1CCCCC1C (centres undefined)	-1	1	-1	.	14	-36
Cc1cccc2cc(CN(Cc3ccc(F)cc3)Cc3nnnn3C3CCCC3)c(=O)[nH]c12	30	2	56*	14	8	0
Cc1ccc(NC(=O)[C@H](C)NC(=O)C2CCN(C(=O)[C@@H](NC(=O)OC(C)(C)C)C(C)C)CC2)cc1	-13	-3	1	20	-3	2
CCCCCCN1N=C(C)C(C(=O)c2ccc(Cl)cc2)C1=O (centres undefined)	36	3	-7	-55	50*	-1
COc1ccc(NS(=O)(=O)c2cccc(C(=O)N3CCN(S(=O)(=O)c4ccccc4)CC3)c2)cc1	.	.	.	-4	.	.
N=c1c(S(=O)(=O)c2ccc(F)cc2)cc2c(=O)n3ccccc3nc2n1CC1CCCO1 (centres undefined)	16	.	10	1	-12	0
Cc1c(Cc2ccccc2)c(=O)[nH]c(=O)n1C	.	.	.	-21	.	.
CCc1sc(N(C(=O)Cc2ccccc2)c2ccccc2)nc1-c1ccccc1	3	2	14	-2	25	0
NN=C1c2ccccc2C(=O)C1C(=O)C(c1ccccc1)c1ccccc1 (centres undefined)	.	.	.	-14	.	.
O=C(N/N=C/c1c[nH]c2ccccc12)c1cc(-c2ccc3ccccc3c2)n[nH]1	68	19	-35	-3	95*	0
CCOC(=O)c1[nH]cnc1N=Nc1c(O)ccc2ccccc12	72	97*	17	7	27	38*
CC1CCCN(C(=O)CN(c2ccccc2)S(=O)(=O)c2ccc(F)cc2)C1 (centres undefined)	.	-2	.	7	.	.
CCN(CC)C(=O)C1CCCN(C(=S)Nc2cccc3ccccc23)C1 (centres undefined)	16	85*	8	13	0	1
O=C(NNC1=C(C(=O)C(F)(F)F)CCC1)c1ccc(Cl)cc1	82*	9	3	122*	101*	0
CC(C)(CCC(=S)N1CCOCC1)c1ccccc1	.	.	.	-58	.	.

Compound activity deposited in PubChem BioAssay by Broad Institute.
